Shown are actives, neighbours in structure and some others; about 1.5% of the full set was active somewhere.
core dimer inh = HCV core protein dimerization inhibition; inhibition, % at 5 µM; 0.33% of 300,000 active; AID 1899; TR-FRET GST/Flag-core106 dimerization, 1536-well;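 active = inhibition above the mean of all tested compounds plus 3 SD, set per screening campaign, cut at about 45% in these data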
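assay system = GST-tagged and Flag-tagged HCV core protein residues 1-106 | controls = unlabelled core106 and no-GST-core106 wells | incubation = compound-protein-antibody incubation 4 h at 22.5 °C | probe or stimulus = Eu donor and XL665 acceptor anti-tag antibodies | read-out = % inhibition based on acceptor/donor emission ratio | signal = TR-FRET 671 and 617 nm emission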
NRP1-CendR mod = alters CendR peptide binding to human NRP-1; inhibition, % at 25 µM; FAM-RPARPAR peptide binding to NRP-1, fluorescence polarization; 0.85% of 360,000 active; AID 602438; O14786;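 active = inhibition or corrected inhibition above about 18%, plus a signal ratio from 0.5 to 1.5, limit read from the data, passing the limit was not always enough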
MEX-5 binding = C. elegans MEX-5 TCR-2 RNA binding activity; Q9XUB2; MEX-5/FITC-TCR2 RNA binding, fluorescence polarization; stronger effect = lower value; activity score (negative = inhibition of binding), % at 10 µM; 0.38% of 300,000 active;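 active = inhibition past about -25% in most replicates, and total fluorescence under double the plate's negative control median, limit read from the data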;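 note: 0% = DMSO and -100% = 5 µM competing unlabeled TCR2 RNA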
Target sequence (Q9XUB2 whole entry, looked up): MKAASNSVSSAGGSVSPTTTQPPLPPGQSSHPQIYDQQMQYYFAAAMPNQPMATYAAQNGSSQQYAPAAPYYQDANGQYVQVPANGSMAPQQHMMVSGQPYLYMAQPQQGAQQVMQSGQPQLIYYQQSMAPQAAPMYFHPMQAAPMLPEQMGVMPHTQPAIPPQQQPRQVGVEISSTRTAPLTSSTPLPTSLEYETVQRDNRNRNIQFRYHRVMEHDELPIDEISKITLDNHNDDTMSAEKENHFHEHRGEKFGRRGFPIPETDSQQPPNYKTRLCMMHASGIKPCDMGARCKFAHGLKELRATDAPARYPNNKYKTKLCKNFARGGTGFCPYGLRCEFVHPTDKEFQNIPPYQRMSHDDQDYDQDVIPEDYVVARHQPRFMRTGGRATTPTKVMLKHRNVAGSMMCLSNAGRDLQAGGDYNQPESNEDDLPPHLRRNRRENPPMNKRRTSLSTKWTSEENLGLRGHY
FID counter = fluorescent intercalator displacement, NS3 helicase counter-screen; 0.17% of 290,000 active; DNA fluorescent intercalator displacement, fluorescence; inhibition, % at 7.9 µM; in the data active = inhibition above about 37%;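 note: 0% = vehicle and 100% = reference compound; higher means more ethidium bromide displaced from hairpin DNA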
Active calls of the source: *.

What do the screens show for `CCCCC1=CC2=CC(=O)C(C)(OC(=O)CC)C(=O)C2=CN1CC(C)C` (stereo unspecified)?
core dimer inh: -8; NRP1-CendR mod: 4; MEX-5 binding: -10

How did Cc1cccc(S(=O)(=O)NC(=O)C2(C)CCN2C(=O)c2ccccc2CCc2ccccc2)c1 (stereo unspecified) do in these assays?
NRP1-CendR mod: 5

How did C#CCN(C[C@H]1[C@H](OC(=O)NCc2ccco2)[C@H](OC(=O)NCc2ccco2)C[C@@H](C(=O)OC)[C@H]1C(=O)OC)S(=O)(=O)c1ccc(C)cc1 do in these assays?
NRP1-CendR mod: 0

What do the screens show for `CCCOC(=O)C1NC(=O)N2C(C(=O)OCCC)C(C)(C)S[C@H]12` (stereo partly specified)?
core dimer inh: -12; NRP1-CendR mod: 16; MEX-5 binding: 1

Results for O=C1c2ccccc2-c2onc3ccc(NCc4ccco4)c1c23 ?
core dimer inh: -49; NRP1-CendR mod: 128; MEX-5 binding: -77*; FID counter: -8

Results for Oc1ccc(/C=N/N2CCOCC2)c(O)c1O ?
core dimer inh: -5; NRP1-CendR mod: 11; MEX-5 binding: -47*; FID counter: -2

What do the screens show for `O=c1cc(CN2CCOCC2)c2ccccc2o1`?
NRP1-CendR mod: -1

How did CCN(CC)c1ccc2c(-c3ccc(S(=O)(=O)O)cc3S(=O)(=O)[O-])c3ccc(=[N+](CC)CC)cc-3oc2c1 do in these assays?
core dimer inh: 68*; NRP1-CendR mod: 147; MEX-5 binding: inconclusive

How did CCCCCc1c(C)nc(Nc2ccccc2)[nH]c1=O do in these assays?
core dimer inh: -4; NRP1-CendR mod: 38*; MEX-5 binding: 2; FID counter: -3

Results for COC(=O)CNc1ccc2c(c1)OCO2 ?
core dimer inh: 9; NRP1-CendR mod: 25*; MEX-5 binding: -7; FID counter: -1

What do the screens show for `O=C1c2ccccc2C(=O)c2c1ccc(O)c2O`?
NRP1-CendR mod: 83*

What do the screens show for `COC(=O)C[C@H]1CC[C@@H](NS(=O)(=O)c2ccccc2)[C@@H](CO)O1`?
NRP1-CendR mod: 3

How did O=C(COC(=O)CCNS(=O)(=O)c1ccc(Cl)cc1)NCc1ccco1 do in these assays?
core dimer inh: -12; NRP1-CendR mod: 19*; MEX-5 binding: 0; FID counter: 2

Results for O=C(CN1C2=NCCN2c2ccccc21)c1ccco1 ?
core dimer inh: 0; NRP1-CendR mod: 32*; MEX-5 binding: -2; FID counter: 1

Results for COCCNc1nc(-c2cc(C(=O)Nc3ccccc3)on2)cc(C(C)C)n1 ?
core dimer inh: -5; MEX-5 binding: 4

What do the screens show for `Cc1nc(S/C(=C/c2ccc(-c3cc(Cl)ccc3C)o2)C(=O)O)n[nH]1`?
core dimer inh: -2; NRP1-CendR mod: -2; MEX-5 binding: -9; FID counter: -14

What do the screens show for `O=C1c2ccccc2C(=O)c2[nH]c(=O)[nH]c21`?
core dimer inh: -16; NRP1-CendR mod: 28*; MEX-5 binding: -55*; FID counter: 0

Results for CCCCNC(=S)N1CCN(Cc2ccc3c(c2)OCO3)CC1 ?
core dimer inh: 0; NRP1-CendR mod: -6; MEX-5 binding: -2; FID counter: -1

What do the screens show for `COc1ccc2cc(C3=CC(=O)CCC3)ccc2c1`?
NRP1-CendR mod: 28*

Results for COc1ccc(C2c3ccc4ccccc4c3Oc3ncn(Cc4ccco4)c(=N)c32)cc1OC (stereo unspecified) ?
core dimer inh: 11; NRP1-CendR mod: -4; MEX-5 binding: 2; FID counter: -29

What do the screens show for `O=C(Nc1cccc(F)c1)c1ccc(-c2cccnc2)c2ccoc12`?
NRP1-CendR mod: 2

How did COc1ccc(OC)c(S(=O)(=O)N(C)CC(=O)Nc2ccc3c(c2)OCO3)c1 do in these assays?
core dimer inh: 10; NRP1-CendR mod: 32*; MEX-5 binding: 1; FID counter: -13

How did Cc1ccc(/C(N)=N/OC(=O)c2ccc(Cl)cc2Cl)cc1 do in these assays?
core dimer inh: 1; NRP1-CendR mod: 52*; MEX-5 binding: -2; FID counter: 3

How did COc1ccc(C(=O)CC(=O)c2ccc(C(C)(C)C)cc2)cc1 do in these assays?
NRP1-CendR mod: 1

What do the screens show for `CCNC(=O)C1(C)CCN(Cc2ccc(C#N)cc2)C1` (stereo unspecified)?
NRP1-CendR mod: -2

Results for NNc1ccc([N+](=O)[O-])c2[nH][nH]c(=O)c12 ?
NRP1-CendR mod: 29*

Results for COC(=O)c1csc(-c2ccc(CO)o2)n1 ?
NRP1-CendR mod: -4

What do the screens show for `Cc1ccc(S(=O)(=O)Oc2ccccc2[N+](=O)[O-])cc1`?
NRP1-CendR mod: 20*

How did CCN(CC)C(=O)c1cccc(-c2csc(C(NC(C)=O)c3ccccc3)n2)c1 (stereo unspecified) do in these assays?
NRP1-CendR mod: -11

How did O=C(NC1CCCCC1)N(c1ccccc1)c1nnc(-c2cccc([N+](=O)[O-])c2)s1 do in these assays?
NRP1-CendR mod: -1

Results for COc1ccc(-c2ccc(-c3nc4c(c(=O)[nH]c(=O)n4Cc4ccccc4)n3C)o2)c([N+](=O)[O-])c1 ?
core dimer inh: 33; NRP1-CendR mod: -16; MEX-5 binding: 1; FID counter: -4

Results for CC1(C(=O)NS(=O)(=O)c2ccc(Cl)cc2)CCN1C(=O)c1cccc(F)c1 (stereo unspecified) ?
NRP1-CendR mod: -2

How did CCc1cc2cc3c(cc2nc1SCC(=O)Nc1cc(C)on1)OCO3 do in these assays?
core dimer inh: 111*; NRP1-CendR mod: -14; MEX-5 binding: 0; FID counter: -4

What do the screens show for `COCCN1C=C2C(=O)C(C)(OC(=O)C3CCCC3)C(=O)C(c3ccccc3)=C2C=C1CCCC(=O)OC` (stereo unspecified)?
core dimer inh: 4; NRP1-CendR mod: 26*; MEX-5 binding: -3

Results for C[C@@]12C(=O)N(CC3CC3)CC(=O)N1[C@H](/C=C/c1ccccc1)[C@@H]1C(=O)N(c3ccccc3)C(=O)[C@@H]12 ?
core dimer inh: -11; NRP1-CendR mod: 28*; MEX-5 binding: 1; FID counter: -32

How did COc1ccc(Nc2cc(C(=O)NCCCN3CCOCC3)c3ccccc3n2)cc1 do in these assays?
core dimer inh: -11; NRP1-CendR mod: 0; FID counter: 18

High-throughput results from PubChem.
